This note sets out measurements from PubChem BioAssay.

Molecules are shown by their SMILES. Active and inactive are the calls of the source.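 How the source made its calls, unless noted: active means viability at or under a set limit in both replicates, limit being median viability minus 3 SD (cut at about 48% in these data, passing the limit was not always enough); inconclusive means at or under the limit in just one replicate; inactive means at or above the limit in both replicates.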

Experiment [1] in a line: Her2 expression decrease, cell viability multiplex – SKBR3 breast tumor cells, AlphaScreen, ATP viability, primary screen (AID 461;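 active means Her2 level under about 52% in both replicate screens, with viability over 70% of control, limit read from the data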;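 on Her2 level: lower value means less Her2 protein in the cells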;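 on viability: percent of carrier control wells set as 100% viability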). The note with it: SKBR3 Her2 protein level, 18-24 h, measured here: SKBR3 viability, ATP luminescence, at 10 µM.
Experiment [2] addresses Receptor tyrosine-protein kinase erbB-2 (Homo sapiens) (UniProt P04626). Described as above. The note with it: 18-24 h, at 10 µM, stronger effect = lower value.
Experiment [3] is described as follows: reduced viability of SK-BR-3 breast cancer cells – cell-based, 24 h, human, pilot screen (AID 572;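 active means viability at or below 10% of carrier control in both of two separate runs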;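 further: compound exposure lasted between 18 and 24 h rather than exactly 24 h; 100% = carrier-treated control wells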). The note with it: SK-BR-3 viability, CellTiter-Glo luminescence, at 10 µM, stronger effect = lower value.
A short description of experiment [4]: HUVEC growth inhibition – cell-based, human, primary screen (AID 575;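 active means viability at or below 30% in both replicate assays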;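 further: 100% = median of untreated cell wells with 0.1% DMSO on each plate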). As to conditions: HUVEC proliferation, CellTiter-Glo luminescence, 72 h; at 10 µM; stronger effect = lower value. The method, boiled down: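 Assay system: Primary human umbilical vein endothelial cells | Quantity: 1250 cells per well | Medium: Supplemented EBM, 2% fetal bovine serum | Detection: CellTiter-Glo luminescence measuring cellular ATP | Read-out: % viability vs DMSO wells | Plate: Collagen-coated 384-well format | Times: 72 h exposure, 37 °C, 5% CO2, 30 min RT equilibration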

A short description of experiment [5]: H69AR cell proliferation blockers – human, duplicate replicates, primary screen (AID 580).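 Further: 100% = mean luminescence of untreated wells and 0% = no signal.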 As to conditions: H69AR lung tumor cells viability, ATP luminescence, 72 h; at 10 µM; stronger effect = lower value.
The nature of experiment [6]: MRP1 drug-resistance reversers in H69AR cells – cell-based, doxorubicin co-treatment, pilot screen (AID 601;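 active means viability loss from added drug above about 55%, and viability with drug at most 40%, in both replicates, limit read from the data, passing the limit was not always enough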). The note with it: CellTiter-Glo, 72 h, at 10 µM; for differential viability (reversal): stronger effect = higher value.
A short description of experiment [7]: yeast transport mutant growth inhibition pilot in 384-well plates, post-Golgi transport modulator project (AID 636; in the data active means inhibition above about 31%). The note with it: absorbance 615 nm, about 18 h, stronger effect = higher value.
A short description of experiment [8]: growth suppression of yeast trafficking mutant, preliminary HTS, modulators of trafficking downstream of Golgi apparatus project, 1536-format plate, OD 615 nm (AID 637; in the data active means inhibition above about 30%). The note with it: yeast transport mutant growth, absorbance 615 nm, 18 h; stronger effect = higher value.
[9] abbreviates: H69AR cells + 2 uM doxorubicin, measured here: viability with 2 uM doxorubicin, stronger effect = lower value.
[10] abbreviates: H69AR cells, compound alone cytotoxicity.

Sequence of Receptor tyrosine-protein kinase erbB-2 (Homo sapiens) (P04626 whole entry, looked up): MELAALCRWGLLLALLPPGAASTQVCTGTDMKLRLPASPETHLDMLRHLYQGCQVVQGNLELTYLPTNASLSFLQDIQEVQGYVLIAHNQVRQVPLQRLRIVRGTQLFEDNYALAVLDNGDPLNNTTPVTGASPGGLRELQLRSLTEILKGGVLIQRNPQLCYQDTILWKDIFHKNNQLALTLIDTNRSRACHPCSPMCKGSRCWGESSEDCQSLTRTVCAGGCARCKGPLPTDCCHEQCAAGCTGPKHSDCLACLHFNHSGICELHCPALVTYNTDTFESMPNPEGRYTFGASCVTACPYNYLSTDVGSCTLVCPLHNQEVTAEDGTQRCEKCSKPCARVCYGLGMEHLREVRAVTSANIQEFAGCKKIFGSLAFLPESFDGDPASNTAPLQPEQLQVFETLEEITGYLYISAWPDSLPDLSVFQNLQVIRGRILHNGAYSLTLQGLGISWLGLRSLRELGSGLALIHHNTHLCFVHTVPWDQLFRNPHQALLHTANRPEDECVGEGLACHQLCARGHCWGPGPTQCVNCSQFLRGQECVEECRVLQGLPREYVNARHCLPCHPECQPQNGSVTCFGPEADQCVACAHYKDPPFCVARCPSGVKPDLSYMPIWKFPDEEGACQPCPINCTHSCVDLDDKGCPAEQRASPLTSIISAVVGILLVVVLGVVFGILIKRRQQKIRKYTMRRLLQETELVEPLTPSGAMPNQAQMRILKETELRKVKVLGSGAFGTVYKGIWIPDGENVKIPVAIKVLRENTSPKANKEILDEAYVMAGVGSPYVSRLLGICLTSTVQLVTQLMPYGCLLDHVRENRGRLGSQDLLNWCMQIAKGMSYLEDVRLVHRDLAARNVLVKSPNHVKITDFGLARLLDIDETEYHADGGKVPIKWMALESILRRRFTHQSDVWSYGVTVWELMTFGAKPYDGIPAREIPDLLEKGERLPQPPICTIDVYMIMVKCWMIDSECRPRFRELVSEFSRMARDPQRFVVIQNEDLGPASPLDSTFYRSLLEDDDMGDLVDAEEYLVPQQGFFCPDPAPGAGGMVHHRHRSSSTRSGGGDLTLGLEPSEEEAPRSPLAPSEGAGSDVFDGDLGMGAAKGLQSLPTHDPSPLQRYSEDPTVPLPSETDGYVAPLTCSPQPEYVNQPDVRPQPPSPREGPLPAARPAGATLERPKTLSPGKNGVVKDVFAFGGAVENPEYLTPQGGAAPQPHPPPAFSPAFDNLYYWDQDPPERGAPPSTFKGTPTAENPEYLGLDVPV

Consider `O=C(CSc1nnc(-c2ccncc2)n1-c1ccc(F)cc1)NC(=O)NCc1ccco1`, for which the viability in experiment [1] was 132%; in experiment [3], 132% (inactive); in experiment [4] it was 89.1% (inactive); in experiment [5], 86% (inactive); in experiment [6] (setting [9]), 87.8%; in experiment [6] (setting [10]), 86%. Moreover, the Her2 level in experiment [2] is 89% (inactive). Moreover, in experiment [6] (H69AR cells + 2 uM doxorubicin), the differential viability (reversal) is -1.76% (inactive). In addition, the inhibition was -7.4% (inactive) in experiment [7] and -3.97% (inactive) in experiment [8].

Consider `O=c1[nH]c(SCc2cc(=O)n3ccccc3n2)nc2c1CCC2`, for which the viability in experiment [1] was 101%; in experiment [3] it was 101% (inactive); in experiment [4], 74.7% (inactive); in experiment [5], 85.2% (inactive); in experiment [6] (setting [9]) it was 83.6%; in experiment [6] (setting [10]) it was 85.2%. Further, the Her2 level in experiment [2] is 83.5% (inactive). Further, the differential viability (reversal) in experiment [6] (H69AR cells + 2 uM doxorubicin) is 1.62% (inactive). Besides, the inhibition in experiment [7] was -2.76% (inactive); in experiment [8] it was -2.22% (inactive).

For `CCC(C)NC(=O)C1CCCN(S(=O)(=O)c2ccc(-n3cnnn3)cc2)C1` (stereo not given), the viability in experiment [1] was 109%; in experiment [3], 109% (inactive); in experiment [4], 104% (inactive); in experiment [5] it was 103% (inactive); in experiment [6] (setting [9]) it was 88.6%; in experiment [6] (setting [10]) it was 103%. In addition, in experiment [2], the Her2 level was 104% (inactive). Besides, in experiment [6] (H69AR cells + 2 uM doxorubicin), the differential viability (reversal) is 14.5% (inactive). Further, the values for the inhibition in experiment [7] and in experiment [8] were -2.97% (inactive) and -10% (inactive), respectively.

As to `O=P(O)(O)c1ccccc1OCCOCCOc1ccccc1P(=O)(O)O`, the viability is 101% in experiment [1]; 101% (inactive) in experiment [3]; 111% (inactive) in experiment [4]; 92% (inactive) in experiment [5]; 86.1% in experiment [6] (setting [9]); 92% in experiment [6] (setting [10]). The Her2 level in experiment [2] is 89.5% (inactive). Also, the differential viability (reversal) in experiment [6] (H69AR cells + 2 uM doxorubicin) is 5.91% (inactive). Moreover, the inhibition in experiment [7] is -6.08% (inactive); in experiment [8], 0.5% (inactive).

Consider `CN1C(=O)CCC1(O)c1ccccc1` (stereo not given), for which the viability in experiment [1] was 89%; in experiment [3], 89% (inactive); in experiment [4] it was 116% (inactive); in experiment [5] it was 92.3% (inactive); in experiment [6] (setting [9]), 91.3%; in experiment [6] (setting [10]), 92.3%. Further, in experiment [2], the Her2 level was 98% (inactive). In addition, in experiment [6] (H69AR cells + 2 uM doxorubicin), the differential viability (reversal) was 0.975% (inactive). Besides, the inhibition in experiment [7] is 0.91% (inactive); in experiment [8] it was -8.17% (inactive).

As to `Cc1ccc(Cn2ncc3c(NCCCN4CCOCC4)ncnc32)cc1`, the viability is 92.5% in experiment [1]; 92.5% (inactive) in experiment [3]; 96.8% (inactive) in experiment [4]; 102% (inactive) in experiment [5]; 83.6% in experiment [6] (setting [9]); 102% in experiment [6] (setting [10]). In addition, in experiment [2], the Her2 level is 92.5% (inactive). Also, the differential viability (reversal) in experiment [6] (H69AR cells + 2 uM doxorubicin) is 18.2% (inactive). Besides, the figures for the inhibition in experiment [7] and in experiment [8] were -2.63% (inactive) and 0.32% (inactive), respectively.

On to `CCSCCNC(=O)c1cc(-n2cnnc2)ccc1Cl`, for which the viability in experiment [1] is 138%; in experiment [3], 138% (inactive); in experiment [4], 108% (inactive); in experiment [5], 86.3% (inactive); in experiment [6] (setting [9]), 85.9%; in experiment [6] (setting [10]), 86.3%. The Her2 level in experiment [2] is 106% (inactive). Also, in experiment [6] (H69AR cells + 2 uM doxorubicin), the differential viability (reversal) is 0.415% (inactive). Further, the inhibition in experiment [7] was -3.47% (inactive); in experiment [8], -1.48% (inactive).

On to `CN(C)S(=O)(=O)N1CCN(c2cccc(Cl)c2)CC1`, for which the viability is 112% in experiment [1]; 112% (inactive) in experiment [3]; 92% (inactive) in experiment [4]; 91% (inactive) in experiment [5]; 106% in experiment [6] (setting [9]); 91% in experiment [6] (setting [10]). In experiment [2], the Her2 level is 101% (inactive). Moreover, the differential viability (reversal) in experiment [6] (H69AR cells + 2 uM doxorubicin) is -15% (inactive). Besides, the inhibition in experiment [7] was 0% (inactive); in experiment [8] it was 27% (inactive).

Turning to `Cc1nc(NCCNC(=O)c2ccco2)c2c(C)c(C)sc2n1`, the viability in experiment [1] was 87.5%; in experiment [3], 87.5% (inactive); in experiment [4] it was 97.9% (inactive); in experiment [5], 86.5% (inactive); in experiment [6] (setting [9]), 84.3%; in experiment [6] (setting [10]) it was 86.5%. The Her2 level in experiment [2] is 81% (inactive). The differential viability (reversal) in experiment [6] (H69AR cells + 2 uM doxorubicin) is 2.2% (inactive). In addition, the inhibition in experiment [7] was -4.08% (inactive); in experiment [8], 0.91% (inactive).

With `CCCC(=O)Nc1cc(C)c(NC(=O)c2ccccn2)cn1`, the viability in experiment [1] is 90.5%; in experiment [3], 90.5% (inactive); in experiment [4], 92.2% (inactive); in experiment [5], 99.4% (inactive); in experiment [6] (setting [9]), 90.1%; in experiment [6] (setting [10]), 99.4%. In addition, in experiment [2], the Her2 level is 92.5% (inactive). The differential viability (reversal) in experiment [6] (H69AR cells + 2 uM doxorubicin) was 9.38% (inactive). Also, the inhibition in experiment [7] is -5.06% (inactive); in experiment [8] it was -0.32% (inactive).

Take `CCCCCn1c(N2CCN(Cc3ccccc3)CC2)nc2c1c(=O)[nH]c(=O)n2C`: the viability in experiment [1] is 110%; in experiment [3], 110% (inactive); in experiment [4] it was 93.3% (inactive); in experiment [5], 76.9% (inactive); in experiment [6] (setting [9]), 53.2%; in experiment [6] (setting [10]), 76.9%. In experiment [2], the Her2 level is 78% (inactive). The differential viability (reversal) in experiment [6] (H69AR cells + 2 uM doxorubicin) is 23.7% (inactive). For the same compound, the inhibition in experiment [7] is -6.67% (inactive); in experiment [8] it was -2.46% (inactive).

Turning to `CC(C)N(C(=O)CSc1nnc(NC(=O)C2CCC2)s1)C(C)C`, the viability in experiment [1] was 82.5%; in experiment [3], 82.5% (inactive); in experiment [4] it was 90.4% (inactive); in experiment [5] it was 92.9% (inactive); in experiment [6] (setting [9]), 89%; in experiment [6] (setting [10]) it was 92.9%. Also, in experiment [2], the Her2 level was 90.5% (inactive). Further, the differential viability (reversal) in experiment [6] (H69AR cells + 2 uM doxorubicin) was 3.82% (inactive). Also, the inhibition is -1.47% (inactive) in experiment [7] and -2.42% (inactive) in experiment [8].

As for `O=C(CCSc1ccccc1)N1CCN(C(=O)c2ccco2)CC1`, the viability in experiment [1] was 99%; in experiment [3], 99% (inactive); in experiment [4] it was 93.1% (inactive); in experiment [5], 95.1% (inactive); in experiment [6] (setting [9]), 84.1%; in experiment [6] (setting [10]), 95.1%. In addition, the Her2 level in experiment [2] is 99.5% (inactive). The differential viability (reversal) in experiment [6] (H69AR cells + 2 uM doxorubicin) is 11% (inactive). Besides, the inhibition in experiment [7] was -0.79% (inactive); in experiment [8], -0.32% (inactive).

In the case of `CCOc1ccc2[nH]c(=O)c(CN(Cc3nnnn3CCc3ccccc3)CC3CCCO3)cc2c1` (stereo not given), the viability is 78.5% in experiment [1]; 78.5% (inactive) in experiment [3]; 90.6% (inactive) in experiment [4]; 78.7% (inactive) in experiment [5]; 57.5% in experiment [6] (setting [9]); 78.7% in experiment [6] (setting [10]). Also, in experiment [2], the Her2 level is 89% (inactive). Further, the differential viability (reversal) in experiment [6] (H69AR cells + 2 uM doxorubicin) is 21.2% (inactive). The inhibition in experiment [7] was -5.34% (inactive); in experiment [8], -11.6% (inactive).

For `Cc1ccc(OC(=O)NC2CCS(=O)(=O)C2)cc1C` (stereo not given), the viability was 108% in experiment [1]; 108% (inactive) in experiment [3]; 103% (inactive) in experiment [4]; 95.3% (inactive) in experiment [5]; 92.7% in experiment [6] (setting [9]); 95.3% in experiment [6] (setting [10]). For the same compound, the Her2 level in experiment [2] is 95% (inactive). In addition, in experiment [6] (H69AR cells + 2 uM doxorubicin), the differential viability (reversal) was 2.59% (inactive). In addition, the inhibition in experiment [7] was -2.11% (inactive); in experiment [8] it was 6.23% (inactive).

As for `CCCOc1ccccc1NC(=O)c1c(-c2ccccc2)noc1C`, the viability in experiment [1] was 84.5%; in experiment [3], 84.5% (inactive); in experiment [4], 79.7% (inactive); in experiment [5], 89% (inactive); in experiment [6] (setting [9]), 82%; in experiment [6] (setting [10]), 89%. Also, the Her2 level in experiment [2] was 92% (inactive). The differential viability (reversal) in experiment [6] (H69AR cells + 2 uM doxorubicin) was 7.04% (inactive). Further, the inhibition in experiment [7] is 1.67% (inactive); in experiment [8] it was 5% (inactive).
